Results on nine compounds are retold here after ChEMBL document CHEMBL1944570, “Discovery of 4''-ether linked azithromycin-quinolone hybrid series: influence of the central linker on the antibacterial activity” (ACS Med Chem Lett, 2011).

Assay type in all cases: functional
Test [1] has as its system Streptococcus pyogenes. The test can be described thus: Antibacterial activity against erythromycin-susceptible Streptococcus pyogenes by agar microdilution method. The essentials: (§1)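 MIC by agar microdilution following NCCLS standards; strains drawn from the PLIVA Research Institute culture collection. MIC reported in μg/mL.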
Another test concerns Moraxella catarrhalis. The test can be described thus: Antibacterial activity against Moraxella catarrhalis by agar microdilution method. The essentials: (§2)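 Agar microdilution MIC per NCCLS standards against strains from the Pliva Research Institute culture collection; values in µg/mL. Panel included erythromycin-susceptible strains and strains with inducible or constitutive MLS resistance.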

In test [2] the test system is Staphylococcus aureus. Put plainly: Antibacterial activity against ciprofloxacin-resistant Staphylococcus aureus by agar microdilution method. The method, boiled down:
as §1

The test system of a further test is Haemophilus influenzae. Put plainly: Antibacterial activity against Haemophilus influenzae B0529 by agar microdilution method. The essentials: as §2
For test [3], the system named is Streptococcus pneumoniae. The test can be described thus: Antibacterial activity against erythromycin-susceptible Streptococcus pneumoniae by agar microdilution method. The essentials: as §1
Test [4] relates to Staphylococcus aureus. Put plainly: Antibacterial activity against erythromycin-susceptible Staphylococcus aureus by agar microdilution method. The method, boiled down: as §2
Test [5] has as its system Staphylococcus aureus. The test can be described thus: Antibacterial activity against constitutive MLS resistant Staphylococcus aureus by agar microdilution method. The essentials:
as §1

Test [6] relates to Streptococcus pyogenes. Put plainly: Antibacterial activity against efflux mediated macrolide resistant Streptococcus pyogenes by agar microdilution method. The method, boiled down: as §1
Test [7] has as its system Streptococcus pyogenes. The test can be described thus: Antibacterial activity against Streptococcus pyogenes with inducible resistance to MLS by agar microdilution method. The method, boiled down: as §1
Test [8] relates to Staphylococcus aureus. Put plainly: Antibacterial activity against Staphylococcus aureus with inducible resistance to MLS by agar microdilution method. The essentials:
as §1

Test [9] relates to Staphylococcus aureus. The test can be described thus: Antibacterial activity against efflux mediated macrolide resistant Staphylococcus aureus by agar microdilution method. The method, boiled down: as §1
Test [10] relates to Streptococcus pneumoniae. The test can be described thus: Antibacterial activity against constitutive MLS resistant Streptococcus pneumoniae by agar microdilution method. The essentials:
as §1

The test system of test [11] is Streptococcus pyogenes. The test can be described thus: Antibacterial activity against constitutive MLS resistant Streptococcus pyogenes by agar microdilution method. The method, boiled down: as §1

Each structure is given as a SMILES string. Values after ≈ are worked out from the molar mass of the structure shown.

Turning to `CCOC(=O)c1cn(CC)c2ccc(N3CCN(CCO[C@H]4[C@H](C)O[C@@H](O[C@H]5[C@H](C)[C@@H](O[C@@H]6O[C@H](C)C[C@H](N(C)C)[C@H]6O)[C@](C)(O)C[C@@H](C)CN(C)[C@H](C)[C@H]6OC(=O)O[C@]6(C)[C@@H](CC)OC(=O)[C@@H]5C)C[C@@]4(C)OC)CC3)cc2c1=O`, the MIC against Streptococcus pyogenes [1] was at most 0.125 mg/L; in the test with Moraxella catarrhalis, 0.25 mg/L (≈ 0.221 µM); in the test on Staphylococcus aureus [2], at least 64 mg/L; against Haemophilus influenzae it was 1 mg/L (≈ 0.885 µM); with Streptococcus pneumoniae [3], at most 0.125 mg/L; against Staphylococcus aureus [4] it was 0.5 mg/L (≈ 0.442 µM). Further, the MIC was over 64 mg/L with Staphylococcus aureus [5]; 16 mg/L (≈ 14.2 µM) against Streptococcus pyogenes [6]; 1 mg/L (≈ 0.885 µM) against Streptococcus pyogenes [7]; 64 mg/L (≈ 56.6 µM) against Staphylococcus aureus [8]; 8 mg/L (≈ 7.08 µM) in the test with Staphylococcus aureus [9]; 64 mg/L (≈ 56.6 µM) in the test on Streptococcus pneumoniae [10]. Also, the MIC against Streptococcus pyogenes [11] amounted to 64 mg/L (≈ 56.6 µM).
In the case of `CC[C@H]1OC(=O)[C@H](C)[C@@H](O[C@H]2C[C@@](C)(OC)[C@@H](OCCN3CCN(c4ccc5c(c4)c(=O)c(C(=O)O)cn5CC)CC3)[C@H](C)O2)[C@H](C)[C@@H](O[C@@H]2O[C@H](C)C[C@H](N(C)C)[C@H]2O)[C@](C)(O)C[C@@H](C)CN(C)[C@H](C)[C@H]2OC(=O)O[C@@]21C`, the MIC in the test with Streptococcus pyogenes [1] is 0.25 mg/L (≈ 0.227 µM); against Moraxella catarrhalis, 4 mg/L (≈ 3.63 µM); with Staphylococcus aureus [2], at least 64 mg/L; in the test with Haemophilus influenzae, 2 mg/L (≈ 1.81 µM); in the test on Streptococcus pneumoniae [3] it was at most 0.125 mg/L; in the test on Staphylococcus aureus [4] it was 1 mg/L (≈ 0.907 µM). For the same compound, the MIC was found to be 32 mg/L (≈ 29 µM) against Staphylococcus aureus [5]; 4 mg/L (≈ 3.63 µM) in the test on Streptococcus pyogenes [6]; 4 mg/L (≈ 3.63 µM) against Streptococcus pyogenes [7]; 16 mg/L (≈ 14.5 µM) against Staphylococcus aureus [8]; 2 mg/L (≈ 1.81 µM) with Staphylococcus aureus [9]; 32 mg/L (≈ 29 µM) in the test with Streptococcus pneumoniae [10]. Besides, the MIC in the test with Streptococcus pyogenes [11] turned out to be 32 mg/L (≈ 29 µM).
For `CC[C@H]1OC(=O)[C@H](C)[C@@H](O[C@H]2C[C@@](C)(OC)[C@@H](OCCNCCNc3cc4c(=O)c(C(=O)O)cn(C5CC5)c4cc3Cl)[C@H](C)O2)[C@H](C)[C@@H](O[C@@H]2O[C@H](C)C[C@H](N(C)C)[C@H]2O)[C@](C)(O)C[C@@H](C)CN(C)[C@H](C)[C@H]2OC(=O)O[C@@]21C`, the MIC in the test on Streptococcus pyogenes [1] was at most 0.125 mg/L; in the test with Moraxella catarrhalis it was 0.25 mg/L (≈ 0.223 µM); in the test with Staphylococcus aureus [2] it was at least 64 mg/L; in the test on Haemophilus influenzae, 2 mg/L (≈ 1.78 µM); in the test with Streptococcus pneumoniae [3], at most 0.125 mg/L; in the test on Staphylococcus aureus [4] it was 2 mg/L (≈ 1.78 µM). The MIC in the test on Staphylococcus aureus [5] was over 64 mg/L; with Streptococcus pyogenes [6], 0.5 mg/L (≈ 0.445 µM); with Streptococcus pyogenes [7], 0.5 mg/L (≈ 0.445 µM); in the test with Staphylococcus aureus [8], 64 mg/L (≈ 57 µM); against Staphylococcus aureus [9], 4 mg/L (≈ 3.56 µM); against Streptococcus pneumoniae [10] it was 64 mg/L (≈ 57 µM). This compound also displayed an MIC against Streptococcus pyogenes [11] of 2 mg/L (≈ 1.78 µM).
On to `CC[C@H]1OC(=O)[C@H](C)[C@@H](O[C@H]2C[C@@](C)(OC)[C@@H](OCCNCCOCCNc3cc4c(cc3F)c(=O)c(C(=O)O)cn4C3CC3)[C@H](C)O2)[C@H](C)[C@@H](O[C@@H]2O[C@H](C)C[C@H](N(C)C)[C@H]2O)[C@](C)(O)C[C@@H](C)CN(C)[C@H](C)[C@H]2OC(=O)O[C@@]21C`, for which the MIC in the test on Streptococcus pyogenes [1] was at most 0.125 mg/L; in the test with Moraxella catarrhalis, 0.5 mg/L (≈ 0.435 µM); in the test with Staphylococcus aureus [2] it was at least 64 mg/L; against Haemophilus influenzae, 4 mg/L (≈ 3.48 µM); in the test on Streptococcus pneumoniae [3] it was at most 0.125 mg/L; against Staphylococcus aureus [4], 8 mg/L (≈ 6.95 µM). In addition, the MIC in the test with Staphylococcus aureus [5] was over 64 mg/L; against Streptococcus pyogenes [6] it was 4 mg/L (≈ 3.48 µM); against Streptococcus pyogenes [7], 1 mg/L (≈ 0.869 µM); against Staphylococcus aureus [8], 64 mg/L (≈ 55.6 µM); against Staphylococcus aureus [9] it was 64 mg/L (≈ 55.6 µM); with Streptococcus pneumoniae [10] it was 16 mg/L (≈ 13.9 µM). The MIC in the test on Streptococcus pyogenes [11] was 32 mg/L (≈ 27.8 µM).
Regarding `CC[C@H]1OC(=O)[C@H](C)[C@@H](O[C@H]2C[C@@](C)(OC)[C@@H](OCCNCCOCCOCCNc3cc4c(=O)c(C(=O)O)cn(C5CC5)c4cc3Cl)[C@H](C)O2)[C@H](C)[C@@H](O[C@@H]2O[C@H](C)C[C@H](N(C)C)[C@H]2O)[C@](C)(O)C[C@@H](C)CN(C)[C@H](C)[C@H]2OC(=O)O[C@@]21C`, the MIC was at most 0.125 mg/L with Streptococcus pyogenes [1]; 0.5 mg/L (≈ 0.413 µM) against Moraxella catarrhalis; at least 64 mg/L in the test with Staphylococcus aureus [2]; 1 mg/L (≈ 0.826 µM) against Haemophilus influenzae; at most 0.125 mg/L in the test with Streptococcus pneumoniae [3]; 2 mg/L (≈ 1.65 µM) against Staphylococcus aureus [4]. The MIC in the test on Staphylococcus aureus [5] was found to be 32 mg/L (≈ 26.4 µM); against Streptococcus pyogenes [6], 0.5 mg/L (≈ 0.413 µM); against Staphylococcus aureus [8], 64 mg/L (≈ 52.9 µM); in the test on Staphylococcus aureus [9] it was 2 mg/L (≈ 1.65 µM); against Streptococcus pneumoniae [10], 64 mg/L (≈ 52.9 µM); in the test with Streptococcus pyogenes [11] it was 1 mg/L (≈ 0.826 µM).
As for `CC[C@H]1OC(=O)[C@H](C)[C@@H](O[C@H]2C[C@@](C)(OC)[C@@H](OCCNCCNc3cc4c(cc3F)c(=O)c(C(=O)O)cn4C3CC3)[C@H](C)O2)[C@H](C)[C@@H](O[C@@H]2O[C@H](C)C[C@H](N(C)C)[C@H]2O)[C@](C)(O)C[C@@H](C)CN(C)[C@H](C)[C@@H](O)[C@]1(C)O`, the MIC in the test on Streptococcus pyogenes [1] is at most 0.125 mg/L; with Moraxella catarrhalis, 1 mg/L (≈ 0.926 µM); against Staphylococcus aureus [2], at least 64 mg/L; against Haemophilus influenzae, 4 mg/L (≈ 3.7 µM); in the test with Streptococcus pneumoniae [3], at most 0.125 mg/L; against Staphylococcus aureus [4] it was 2 mg/L (≈ 1.85 µM). In addition, the MIC against Staphylococcus aureus [5] amounted to 64 mg/L (≈ 59.2 µM); with Streptococcus pyogenes [6], 1 mg/L (≈ 0.926 µM); in the test with Staphylococcus aureus [8], 64 mg/L (≈ 59.2 µM); against Staphylococcus aureus [9], 2 mg/L (≈ 1.85 µM); in the test with Streptococcus pneumoniae [10] it was 32 mg/L (≈ 29.6 µM); against Streptococcus pyogenes [11] it was 1 mg/L (≈ 0.926 µM).
With `CC[C@H]1OC(=O)[C@H](C)[C@@H](O[C@H]2C[C@@](C)(OC)[C@@H](OCCNCCOCCNc3cc4c(cc3F)c(=O)c(C(=O)O)cn4C3CC3)[C@H](C)O2)[C@H](C)[C@@H](O[C@@H]2O[C@H](C)C[C@H](N(C)C)[C@H]2O)[C@](C)(O)C[C@@H](C)CN(C)[C@H](C)[C@@H](O)[C@]1(C)O`, the MIC in the test with Streptococcus pyogenes [1] was at most 0.125 mg/L; with Moraxella catarrhalis, 8 mg/L (≈ 7.11 µM); against Staphylococcus aureus [2], at least 64 mg/L; in the test on Haemophilus influenzae, 8 mg/L (≈ 7.11 µM); in the test on Streptococcus pneumoniae [3] it was at most 0.125 mg/L; against Staphylococcus aureus [4] it was 8 mg/L (≈ 7.11 µM). The MIC is over 64 mg/L against Staphylococcus aureus [5]; 1 mg/L (≈ 0.889 µM) against Streptococcus pyogenes [6]; 64 mg/L (≈ 56.9 µM) against Staphylococcus aureus [8]; 8 mg/L (≈ 7.11 µM) in the test with Staphylococcus aureus [9]; 2 mg/L (≈ 1.78 µM) against Streptococcus pneumoniae [10]; 2 mg/L (≈ 1.78 µM) in the test with Streptococcus pyogenes [11].
For the compound `CC[C@H]1OC(=O)[C@H](C)[C@@H](O[C@H]2C[C@@](C)(OC)[C@@H](OCCNCCOCCOCCNc3cc4c(=O)c(C(=O)O)cn(C5CC5)c4cc3Cl)[C@H](C)O2)[C@H](C)[C@@H](O[C@@H]2O[C@H](C)C[C@H](N(C)C)[C@H]2O)[C@](C)(O)C[C@@H](C)CN(C)[C@H](C)[C@@H](O)[C@]1(C)O`, the MIC in the test with Streptococcus pyogenes [1] is at most 0.125 mg/L; in the test on Moraxella catarrhalis, 1 mg/L (≈ 0.844 µM); with Staphylococcus aureus [2], at least 64 mg/L; against Haemophilus influenzae it was 4 mg/L (≈ 3.38 µM); with Streptococcus pneumoniae [3], at most 0.125 mg/L; in the test with Staphylococcus aureus [4], 4 mg/L (≈ 3.38 µM). The MIC with Staphylococcus aureus [5] stood at 32 mg/L (≈ 27 µM); against Streptococcus pyogenes [6] it was 2 mg/L (≈ 1.69 µM); against Staphylococcus aureus [8], 64 mg/L (≈ 54 µM); against Staphylococcus aureus [9], 1 mg/L (≈ 0.844 µM); with Streptococcus pneumoniae [10], 64 mg/L (≈ 54 µM); against Streptococcus pyogenes [11], 2 mg/L (≈ 1.69 µM).
In the case of `CC[C@H]1OC(=O)[C@H](C)C(=O)[C@H](C)[C@@H](O[C@@H]2O[C@H](C)C[C@H](N(C)C)[C@H]2O)[C@](C)(OCC=Cc2cnc3ccccc3c2)C[C@@H](C)C(=O)[C@H](C)[C@H]2NC(=O)O[C@@]21C` [CETHROMYCIN], the MIC against Streptococcus pyogenes [1] was at most 0.125 mg/L; with Moraxella catarrhalis it was at most 0.125 mg/L; against Staphylococcus aureus [2], at least 64 mg/L; with Haemophilus influenzae, 1 mg/L (≈ 1.31 µM); in the test with Streptococcus pneumoniae [3], at most 0.125 mg/L; against Staphylococcus aureus [4], at most 0.125 mg/L. Also, the MIC is over 64 mg/L in the test on Staphylococcus aureus [5], 0.25 mg/L (≈ 0.326 µM) against Staphylococcus aureus [8], 0.25 mg/L (≈ 0.326 µM) against Staphylococcus aureus [9] and 1 mg/L (≈ 1.31 µM) in the test on Streptococcus pyogenes [11].
